{
  "source": "ChEMBL document CHEMBL3286203",
  "about": "“Reactive oxygen species (ROS) inducible DNA cross-linking agents and their effect on cancer cells and normal lymphocytes” (J Med Chem, 2014)",
  "key": {"CLL": {"tested_on": "CLL", "assay": "Induction of apoptosis in human CLL cells at 10 uM after 24 hrs by DCDFA assay in presence of NAC", "format": "functional, cell-based"}, "[1]": {"assay": "Drug level in phosphate buffer treated with 40 mM N,N-Bis(2-chloroethyl)-4-(4,4,5,5-tetramethyl-1,3,2-dioxaborolan-2-yl)aniline after 30 mins by 1H-NMR analysis in presence of H2O2", "format": "physicochemical", "settings": "0.5 h", "how_it_was_run": "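1H NMR of the boronate mustard (40 mM) with H2O2 (60 mM), 30 min after H2O2 addition. Solvent was 400 mM phosphate buffer pH 8 (50 μL) in DMSO-d6 (450 μL). Read-out is conversion to the activated product.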"}},
  "note": "Active and inactive are the calls of the source. No cut-off for these calls is given here.",
  "data": [
    {"smiles": "CC1(C)OB(c2ccc(N(CCCl)CCBr)cc2)OC1(C)C", "values": [
      {"measurement": "Activity", "setting": "CLL", "value": "inactive"},
      {"measurement": "Drug metabolism", "setting": "[1]", "value": "metabolite_detected"}
    ]}
  ]
}
